Measurements as given in ChEMBL document CHEMBL3286385, “Novel 1-[4-(Aminosulfonyl)phenyl]-1H-1,2,4-triazole derivatives with remarkable selective COX-2 inhibition: design, synthesis, molecular docking, anti-inflammatory and ulcerogenicity studies” (Eur J Med Chem, 2014).

Experiments:
Rattus norvegicus [1] = test: Antiinflammatory activity against albino rat assessed as inhibition of carrageenan-induced paw edema at 0.28 mmol/kg, po administered 30 mins prior to carrageenan challenge measured after 3 hrs relative to control; type: functional
How it was run: (§1)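 Adult male albino rats (120–140 g), in groups of four, were fasted 24 h with water allowed. Compounds were given orally as a suspension in 0.5% w/v CMC in water, and controls received CMC alone. After 30 min, 0.1 mL of 1% carrageenan in saline was injected subplantar into the right hind paw and saline into the left. Paw thickness was measured by caliper. % inhibition = [(VR−VL)control − (VR−VL)treated]/(VR−VL)control; one-way ANOVA.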

Rattus norvegicus [2] = test: Antiinflammatory activity against albino rat assessed as inhibition of carrageenan-induced paw edema at 0.28 mmol/kg, po administered 30 mins prior to carrageenan challenge measured after 3 hrs relative to celecoxib; type: functional; design: scale not given: the % may be the effect or the level left
[3] = biological target: T1, Prostaglandin G/H synthase 2 (Homo sapiens, UniProt P35354); test: Inhibition of human recombinant COX2 using ADHP as substrate after 20 mins by fluorescence assay
T1 sequence (P35354 whole entry): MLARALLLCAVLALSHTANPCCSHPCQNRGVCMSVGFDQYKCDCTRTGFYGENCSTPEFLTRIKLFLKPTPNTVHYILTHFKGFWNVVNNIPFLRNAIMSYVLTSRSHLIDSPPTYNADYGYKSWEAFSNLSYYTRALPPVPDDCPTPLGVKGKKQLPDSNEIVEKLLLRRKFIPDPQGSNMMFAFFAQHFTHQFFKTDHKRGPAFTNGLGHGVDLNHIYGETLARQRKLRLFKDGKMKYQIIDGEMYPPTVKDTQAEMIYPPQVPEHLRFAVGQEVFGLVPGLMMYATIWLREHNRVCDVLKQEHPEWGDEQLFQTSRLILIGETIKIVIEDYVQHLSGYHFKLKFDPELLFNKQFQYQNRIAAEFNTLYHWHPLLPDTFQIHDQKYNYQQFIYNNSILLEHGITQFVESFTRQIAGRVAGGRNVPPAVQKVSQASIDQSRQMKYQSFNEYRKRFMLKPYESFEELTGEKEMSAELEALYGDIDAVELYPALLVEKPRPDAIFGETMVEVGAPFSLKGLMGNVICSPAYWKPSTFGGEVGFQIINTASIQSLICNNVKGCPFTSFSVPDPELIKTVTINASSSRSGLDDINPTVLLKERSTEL
How it was run: (§2)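 Ovine COX-1 or human recombinant COX-2 was preincubated 20 min at room temperature with a range of compound concentrations in 100 mM Tris-HCl pH 8.0, heme and ADHP. Arachidonic acid was then added for 2 min at room temperature, and resorufin fluorescence was read. IC50 came from the dose-response curve (triplicate determinations). Selectivity index = COX-1 IC50/COX-2 IC50.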

Rattus norvegicus [4] = test: Antiinflammatory activity against albino rat assessed as inhibition of carrageenan-induced paw edema at 0.28 mmol/kg, po administered 30 mins prior to carrageenan challenge measured after 4 hrs relative to control; type: functional; how it was run: as §1
Rattus norvegicus [5] = test: Gastric toxicity in rat assessed as ulcer index at 0.28 mmol/kg, po; type: organism-based; details: in vivo
Rattus norvegicus [6] = test: Antiinflammatory activity against albino rat assessed as inhibition of carrageenan-induced paw edema at 0.28 mmol/kg, po administered 30 mins prior to carrageenan challenge measured after 5 hrs relative to control; type: functional; how it was run: as §1
Rattus norvegicus [7] = test: Antiinflammatory activity against albino rat assessed as inhibition of carrageenan-induced paw edema at 0.28 mmol/kg, po administered 30 mins prior to carrageenan challenge measured after 3 hrs relative to indomethacin; type: functional; design: scale not given: the % may be the effect or the level left
Rattus norvegicus [8] = test: Antiinflammatory activity against albino rat assessed as inhibition of carrageenan-induced paw edema at 0.28 mmol/kg, po administered 30 mins prior to carrageenan challenge measured after 2 hrs relative to control; type: functional; how it was run: as §1
[9] = Selectivity index, ratio of IC50 for ovine COX1 to IC50 for human recombinant COX2; how it was run: as §2
[10] = biological target: T2, Prostaglandin G/H synthase 1 (Ovis aries, UniProt P05979); test: Inhibition of ovine COX1 using ADHP as substrate after 20 mins by fluorescence assay; how it was run: as §2
T2 sequence (P05979 whole entry): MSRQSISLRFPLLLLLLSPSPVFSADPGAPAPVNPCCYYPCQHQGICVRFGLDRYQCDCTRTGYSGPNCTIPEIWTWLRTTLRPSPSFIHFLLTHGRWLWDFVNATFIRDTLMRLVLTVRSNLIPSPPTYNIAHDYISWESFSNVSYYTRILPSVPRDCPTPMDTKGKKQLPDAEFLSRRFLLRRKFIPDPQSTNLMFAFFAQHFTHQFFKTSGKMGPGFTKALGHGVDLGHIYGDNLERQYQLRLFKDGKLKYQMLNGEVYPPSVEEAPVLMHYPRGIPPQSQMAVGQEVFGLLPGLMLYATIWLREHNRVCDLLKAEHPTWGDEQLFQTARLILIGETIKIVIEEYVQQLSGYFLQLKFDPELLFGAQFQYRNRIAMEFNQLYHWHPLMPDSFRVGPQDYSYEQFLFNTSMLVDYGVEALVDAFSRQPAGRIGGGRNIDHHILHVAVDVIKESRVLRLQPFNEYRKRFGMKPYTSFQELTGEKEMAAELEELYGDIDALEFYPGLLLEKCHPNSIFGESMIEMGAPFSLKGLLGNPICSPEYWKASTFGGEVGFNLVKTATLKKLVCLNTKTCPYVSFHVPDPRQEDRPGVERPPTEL

Rattus norvegicus [11] = test: Antiinflammatory activity against albino rat assessed as inhibition of carrageenan-induced paw edema at 0.28 mmol/kg, po administered 30 mins prior to carrageenan challenge measured after 1 hr relative to control; type: functional; how it was run: as §1

SMILES	inhibition in vivo at 280 µmol/kg (Rattus norvegicus [1])	Activity (Rattus norvegicus [2])	IC50 [3]	inhibition in vivo at 280 µmol/kg (Rattus norvegicus [4])	UI (Rattus norvegicus [5])	inhibition in vivo at 280 µmol/kg (Rattus norvegicus [6])	Activity (Rattus norvegicus [7])	inhibition in vivo at 280 µmol/kg (Rattus norvegicus [8])	Ratio IC50 [9]	IC50 [10]	inhibition in vivo at 280 µmol/kg (Rattus norvegicus [11])
CC(C)NC(=O)c1nc(-c2ccccc2)n(-c2ccc(S(N)(=O)=O)cc2)n1	55%	80%	16 µM	44%	0	43%	70%	43%	> 62.5	> 1000 µM	21%
NS(=O)(=O)c1ccc(-n2nc(C(=O)NC3CCCCC3)nc2-c2ccccc2)cc1	65%	94%	0.66 µM	53%	0	42%	82%	43%	> 1520	> 1000 µM	20%
CC(=O)c1ccc(NC(=O)c2nc(-c3ccccc3)n(-c3ccc(S(N)(=O)=O)cc3)n2)cc1	73%	106%		64%	0.5	42%	92%	68%			53%
COC(=O)c1nc(-c2ccccc2)n(-c2ccc(S(N)(=O)=O)cc2)n1	69%	100%		61%	3	46%	87%	48%			38%
NC(=O)c1nc(-c2ccccc2)n(-c2ccc(S(N)(=O)=O)cc2)n1	52%	75%		49%	2	42%	66%	48%			43%
COc1ccc(NC(=O)c2nc(-c3ccccc3)n(-c3ccc(S(N)(=O)=O)cc3)n2)cc1	78%	113%	0.89 µM	73%	2.3	55%	99%	57%	> 1120	> 1000 µM	53%
COc1ccc(NC(=O)c2nc(-c3ccccc3)n(-c3ccc(S(N)(=O)=O)cc3)n2)cc1OC	72%	104%	1.3 µM	63%	0	60%	91%	52%	266	346 µM	22%
NNC(=O)c1nc(-c2ccccc2)n(-c2ccc(S(N)(=O)=O)cc2)n1	60%	87%		45%	3	32%	76%	53%			32%
Cc1ccc(-c2cc(C(F)(F)F)nn2-c2ccc(S(N)(=O)=O)cc2)cc1 [CELECOXIB]	69%	100%		59%	0.5	52%		50%			44%
NS(=O)(=O)c1ccc(-n2nc(C(=O)Nc3ccc(Cl)cc3)nc2-c2ccccc2)cc1	67%	97%	0.47 µM	53%	0.5	44%	85%	62%	> 2130	> 1000 µM	36%
NS(=O)(=O)c1ccc(-n2nc(C(=O)Nc3nc4ccccc4s3)nc2-c2ccccc2)cc1	54%	78%	0.38 µM	44%	1	38%	68%	32%	2100	798 µM	20%
NS(=O)(=O)c1ccc(-n2nc(C(=O)NCc3ccccc3)nc2-c2ccccc2)cc1	58%	84%	1.7 µM	36%	3	29%	73%	47%	> 588	> 1000 µM	42%
COc1ccc2c(c1)c(CC(=O)O)c(C)n2C(=O)c1ccc(Cl)cc1 [INDOMETHACIN]	79%			81%	39	84%	100%	66%			54%
